Source: the RNAGym collection of RNA variant scans (doi:10.1126/science.aae0568)
Variants at the floor of the assay were thinned out.

B1: tRNA (parent)
chain: GUUCCGUUGGCGUAAUGGUAACGCGUCUCCCUCCUAAGGAGAAGACUGCGGGUUCGAGUCCCGUACGGAACG

Variants of: B1
Assay: yeast fitness relative to wild type (ratio to wild type); higher = fitter; tRNA-Arg(CCU), competitive growth, 37 C, YPD
How it was run: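 The tRNA-Arg(CCU) gene variants were made by chemical synthesis with a 3% per-site mutation rate at 69 sites and inserted at the native genomic locus of Saccharomyces cerevisiae. After pooling, the strains were competed in YPD at 37°C for 24 hours in six parallel replicates. Gene amplicons from the start population and each end population were read by 100-nucleotide paired-end sequencing, and Darwinian fitness relative to wild type was taken from genotype frequency changes. Genotypes needed ≥ 100 starting reads, and estimates < 0.5 were set to 0.5.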

Variant	yeast fitness
C5A C31A C49U	≤ 0.5
U13C A14C A45U C66U	≤ 0.5
A20G U59A A70C	0.646
C4U G6A A15U A20C G25C U35A	≤ 0.5
U26A C61A A65U	0.686
A45C C60U A70G	0.683
C5G A14U G18A A21U A42C G48C	≤ 0.5
C4U G67C	0.829
C11U C29G C33U	≤ 0.5
G6A C22G G25A U47A A70C	≤ 0.5
U2C U3G G18A A65U	≤ 0.5
A15C A36C G38C G52A	≤ 0.5
A20C A21U A42U	≤ 0.5
C5A A15C C29A A42C A45G	0.551
C11G C27A A36G G38A A65C	≤ 0.5
G6A G41A C60G A65G	0.618
C46U U54C G68A	≤ 0.5
C30U U53G	0.618
C31G G41A A43C G51C	0.562
G17C C31A	0.551
C11A C30G A45U C60A	0.537
U13C A14U U32C	0.53
U3A G9A C30A A42U C49U U59C A69C	≤ 0.5
G12C A65C	0.783

Variant	yeast fitness
A15G A20U A57U C60U	≤ 0.5
U2A A21G A36G G44C U59G	≤ 0.5
C5U U7C A45C	0.74
G9A C11G C24G C27A U28C A65U	≤ 0.5
C34U G39A G48C A65U	≤ 0.5
U3C C4G U28C A43C	≤ 0.5
C11U A15G C46U	0.961
U26A C34G A43U C49A	≤ 0.5
C4A A43U C62U	0.791
A14U A21C G41A G67C	≤ 0.5
G23C C62G	0.692
C4U G12C U28G C62G A70U	≤ 0.5
U2A C55A A69U	≤ 0.5
A42U A43U A57G	0.534
U7A U47A C55G G68A	≤ 0.5
U28A C33G A36U A40G U54C A65U	≤ 0.5
C24G C27A	0.616
A37G C49G C55U G56C G68A	≤ 0.5
G9A G12A C49U	0.692
A15C C22A A42C C46A A65U	≤ 0.5
A15C U16C G17C C49G	≤ 0.5
C5A U35C C66U	0.579
G6A U19A G44A	≤ 0.5
C5G C55U	0.791

Variant	yeast fitness
A14U U16C A21G C24U C46G C62U	≤ 0.5
U3A G51A	0.765
C5G C62U	0.79
C5U C11U A15C C29A C30A A36U G38C C61U C66A	≤ 0.5
A43U G68C	0.815
G6C G23C C24A C66U	≤ 0.5
G25A C55G U59A G63A	≤ 0.5
A14G C27G	0.562
C4G C11U U19A U32A A37U	≤ 0.5
A14U U26A C55G A65C	≤ 0.5
C29U G48A G56C C61U	≤ 0.5
G6C C31U A43G A69U	≤ 0.5
A21C C31A C46A U54C	≤ 0.5
U2A U3G A36U	≤ 0.5
C4G C22G A43U A57C U59C	≤ 0.5
U7A G9A C24A	≤ 0.5
C5A A15U G25A U59C	≤ 0.5
A42G G51A	0.822
G10C U53A	≤ 0.5
G6A G12A A21G C46A	0.636
C55U C60G	≤ 0.5
U16G C30A G51C G56C C62G	0.65
C33U C61U A69G	≤ 0.5
C4G C27U G41C U64A G67A	≤ 0.5

Variant	yeast fitness
U8A C24U A40U A42C A45U C49U	≤ 0.5
C27G C60U	≤ 0.5
U47A U53A	0.557
G9A C29A A42C C55U	≤ 0.5
C30U C34A A36G C60U A70U	≤ 0.5
U28G C29A G41C A43U	≤ 0.5
C29A U32A A65C	≤ 0.5
C60U C62A	≤ 0.5
C11G C24G G51C	0.611
U3C C5G A21U A42C	≤ 0.5
A14G G23C C29G G63C C66G	≤ 0.5
U26A A42C	0.97
G18C U47A	0.553
G6A G51C	0.595
G9A C55G U64A	≤ 0.5
C11G G12A C31G	≤ 0.5
C31U G41C	0.796
U13G A21U C22G U35A A65G	≤ 0.5
U32C G58A	0.798
C11A C29A A37U	≤ 0.5
G23C C24G C34U G39A A45C	≤ 0.5
C5U U8G A20G C34A	≤ 0.5
U16C A40G C46A	0.712
U3C C31G C34U G38A	≤ 0.5

Variant	yeast fitness
G6C C34G A65G	≤ 0.5
A14C C22G G25C G44A C61G	0.543
G18C C27U G68C	0.548
G6A C34G C62U G68C	≤ 0.5
C5G G25A A69U	0.75
U2G C33U C34G G48C G67C	≤ 0.5
U35A A37G C49A	≤ 0.5
C30G A37C C46G G56A	≤ 0.5
A15G C24A G63A	≤ 0.5
A14G A15G U54C	0.569
U19C A20C G50C U64C	≤ 0.5
C4G C29U C30G G39C	≤ 0.5
G18C U19G C27U A43U A65U	≤ 0.5
G67C G68A	0.874
G12A A15U C24U G44C G52C	≤ 0.5
U2G C5A U19A A43G	≤ 0.5
G25C C33G A43C A57C G63C	≤ 0.5
G10C U35G A43C U47C C55U C66U	≤ 0.5
G10A C34G G44C U47C G52A U53C C61U	≤ 0.5
A42G C61A G63C	≤ 0.5
G12C C31U C62G	0.557
G10A C31U G38C G41A G63A G68C A69G	≤ 0.5
C29U A43C	0.948
U3G A14C C24G C60U U64A	≤ 0.5

Variant	yeast fitness
U3G U7A G9A A69U	≤ 0.5
A43U C60U G67C	0.636
U8C A20G A65G G68A	≤ 0.5
C29U U32A A69U	0.6
U8G U28A C34A C66A	≤ 0.5
U2A U47A	0.851
C4A U26G U53G	≤ 0.5
U3A U26A C34U U47G U64A	≤ 0.5
U2A U8A	0.811
A14C G51C U59G	≤ 0.5
A42C C60G C62G G68C	≤ 0.5
C5U C31G A57U	≤ 0.5
C4A C5A C66A A69C	≤ 0.5
G38A C46U	0.798
A40C C62G	0.66
C30U A37G A42G C60G	0.516
C5U A36U A70U	0.628
A14G G51A A57C	0.742
U7C G67A	0.863
G17C C33G G48U	≤ 0.5
U2A G9A A20C C24U C61G	≤ 0.5
C11A U19G	0.669
A15U G23A A45G	≤ 0.5
A20C A36C G41C G67C A69G	≤ 0.5

Variant	yeast fitness
A45G C61A A65U	≤ 0.5
C5U G17A A40U A42C C49A C66A	0.593
G12C A15U C24A U54A C62U A65G G68A	≤ 0.5
G6A A37U A40C	≤ 0.5
A15U C60A G63A	≤ 0.5
A20G A57C C62U	≤ 0.5
U7A G10A A20C C29A	0.543
U8C A21C C27U C49U G58C C61A A65U	≤ 0.5
U16C G18A C24G A45U C62A	≤ 0.5
G10A A14U A20G U26G C31G C34G A42U A43C G50C	≤ 0.5
U13A U53A	0.59
C5U A15G C66U	0.632
U2C G44A A70C	0.884
U2A C24U U47C C60U	≤ 0.5
G9C U19C A69U	0.656
U26C C46A U47G G50A C61A G67A	≤ 0.5
U3G C60A C66U	≤ 0.5
C31A A42G A57U U59A	≤ 0.5
U8C A15C C34U A57C	≤ 0.5
C5U A14G C24U A40U C55G	≤ 0.5
U16C G50A	0.799
A43U A45G	0.852
C33G U64A	≤ 0.5
